Rows were chosen to be rich in hits. Some 8.9% of all compounds tested hit in one or more screens of this group.
HSV augment: increases HSV replication in cells. HSV replication augmentation in cells, fold increase. maximum fold increase. 0.005% of 220,000 active; in the data active = maximum fold increase above about 1.5; tested in PC3 cells
b-catenin transl: alters nuclear translocation of beta-catenin in HeLa cells. immunofluorescence imaging. nuclear translocation activity, % at 5 µM. 0.3% of 190,000 active;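 active = nuclear translocation activity above 50% at 5 µM, with a well cell count of 50 or more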;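 note: per-cell ratio of nuclear to cytoplasmic median beta-catenin stain intensity; plate controls were DMSO negative control for no effect and GSK-3 inhibitor IX positive control for full effect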
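test system = HeLa cells, endogenous beta-catenin | dosing = single 5 µM dose plus 0.02–20 µM confirmation series | times = compound treatment 24 h, 37°C, 5% CO2 | technique = beta-catenin immunofluorescence imaging with DAPI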
Dynein cargo inh: blocks dynein driven cargo transport along microtubules; z-score, hits read low; 0.47% of 220,000 active; 3617.4 mouse cells, GR-EGFP nuclear translocation imaging; test concentration mostly 20 µM; stimulated with dexamethasone, 1 µM; stronger effect = lower value; AID 1381;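 active = plate z-score of nuclear minus cytoplasmic receptor signal below a set negative limit, without overly bright fluorescence or cell loss, cut at about -3.5 in these data, passing the limit was not always enough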;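 note: z-score of nuclear minus cytoplasmic ring GR-EGFP intensity difference per well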
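Also added: dexamethasone, 1.0 µM final. Medium: tet-free, stripped-serum medium. Detection: fixed, Hoechst-stained cells imaged at 10x for EGFP. Read-out: nuclear-to-cytoplasmic GR-EGFP distribution per well. Times: induction 48 h, compound 1 h, agonist 30 min.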
MT stabilize HCS: microtubule stabilizers in HeLa cells; 0.83% of 200,000 active; AID 2205; % tubulin-high responders, % at 10 µM; HeLa tubulin immunostaining HCS, 24 h; share of cells brighter than vehicle mean+2SD;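 active = plate Z-score above 3 for both tubulin-high and condensed-nucleus cell shares, with cell loss under 80%, at 10 µM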;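 note: anti alpha tubulin signal scored within the nucleus-defined area of each cell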
Lmaj promast: reduces viability of Leishmania major promastigotes. 9% of 200,000 active. inhibition, % at 10 µM. resazurin fluorescence viability; in the data active = inhibition above about 50%;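 note: promastigotes grown with compound for 44 hours at 28 °C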
Starred values were filed as active, the others as inactive; i = inactive; ? = inconclusive; / = no result given.

SMILES	HSV augment	b-catenin transl	Dynein cargo inh	MT stabilize HCS	Lmaj promast
CCOC(=O)C1(C)NC(c2ccccc2F)C2C(=O)N(c3cccc(C(C)=O)c3)C(=O)C21 (centres undefined)	i	/	-0.91	2	-6
CN(CCCNC(=O)c1cccn2c(=O)c3ccccc3nc12)Cc1ccccc1	i	-4	-0.0086	5	100*
CCC(=O)NC(=S)NNC(=O)COc1ccc(Br)cc1	i	1	-0.23	1	74*
CN(N)c1nc(-c2ccccc2)nnc1C(F)(F)F	i	3	0.48	3	2
Nc1nc(-c2ccccc2)c(-c2ccccc2)s1	i	-2	0.36	4	-6
O=C1ON=C(c2ccccc2)/C1=C/c1ccco1	i	-5	-0.62	4	3
COc1ccc(Oc2ncccc2[N+](=O)[O-])cc1	i	1	-0.3	/	/
CCOC(=O)N1CCN(C(=O)CSc2ccc(-c3ccncc3)nn2)CC1	i	2	0.47	3	-3
Cn1c(-c2c(N)n(-c3ccccc3)c3nc4ccccc4nc23)nc2ccccc21	i	3	-0.08	2	75*
C=CCNC(=O)C12CC3(C)CC(C)(CC(C)(C3)C1)C2	i	/	0.3	2	-2
CCOC(=S)N/C(=N\S(C)(=O)=O)c1ccccc1	i	2	0.11	/	/
CCOc1ccc(Cl)cc1CNCCNCCO	i	-2	-1.7	2	19
N#C/C(=C\c1ccco1)C(=O)Nc1ccc(S(N)(=O)=O)cc1	i	4	-0.48	3	-7
CC1CC(C)C[N+](=C2C=C(N3CCCC3)CC(C)(C)C2)C1 (centres undefined)	i	1	0.08	3	100*
O=C(CCN1CCCCC1)c1ccc2c(c1)OCO2	i	-1	-0.54	1	27
O=C(Nc1cccc([N+](=O)[O-])c1)c1ccccc1	i	0	1.8	/	/
S=C(NCCc1ccncc1)Nc1cccc2ccccc12	i	2	1.3	1	4
Cc1ccc2[nH]c(=O)c(CN(Cc3ccccc3)Cc3nnnn3C3CCCC3)cc2c1	i	-2	0.47	2	53*
Cc1sc2nc(CSc3ccccc3)nc(N3CCC(C(N)=O)CC3)c2c1C	/	-3	2.9	2	70*
CCOC(=O)N1CCN(CC(=O)Nc2ccc(Oc3ccccc3)cc2)CC1	/	1	-0.54	5	97*
COC(=O)c1cc(=O)n(Cc2ccc3c(c2)OCO3)c(=Nc2ccc(F)cc2)s1	i	/	-3.3	6	87*
c1ccc(-c2nc(N3CCCCCC3)nc(-n3ccnc3)n2)cc1	i	1	0.59	3	96*
CN(c1ccccc1)S(=O)(=O)c1cccc(NC(=O)CSc2nncs2)c1	i	-3	0.2	4	72*
COc1ccc(CN2CCCC(CNC(=O)c3ccc(F)cc3)C2)c(C)c1C (centres undefined)	i	-1	-1	1	80*
CC(=O)Nc1ccc(S(=O)(=O)N2CCc3ccccc3C2)cc1	i	-1	-0.77	3	-7
SMILES	HSV augment	b-catenin transl	Dynein cargo inh	MT stabilize HCS	Lmaj promast
Cc1ccc(NC2CCCCC2NS(=O)(=O)c2ccc(Cl)cc2)cc1 (centres undefined)	i	0	0.044	1	6
CCOc1ccc(OCC)c(NC(=O)Nc2ccc3c(c2)N(C)C(=O)CS3)c1	i	-3	-0.033	6	67*
CCN(CC(=O)Nc1ccc2c(c1)OCO2)Cc1nc2ccccc2c(=O)[nH]1	i	-5	0.97	3	-1
O=C1/C(=C/c2ccccc2)SC(=S)N1C1CCS(=O)(=O)C1 (centres undefined)	i	1	-0.66	/	/
CC1=C(C#N)C(/C=N/OCc2ccc(Cl)cc2)CC(=O)N1 (centres undefined)	i	2	-0.56	2	-4
NC(N)=N/N=C/c1ccc(OCc2ccc(Cl)cc2)cc1	i	33	-1.2	85	101*
Cc1cccc(Nc2nc(NCc3ccco3)nc(N)c2[N+](=O)[O-])c1	i	-2	-0.5	/	/
Cc1ccc(Nc2c(-c3ccccc3O)nc3cnccn23)cc1	i	0	0.33	4	79*
COc1cc(NC(=O)c2ccc(COc3ccccc3Br)o2)cc(OC)c1OC	i	-1	-0.81	1	68*
O=c1c2ccccc2nc(COc2ccccc2)n1/N=C/c1cn[nH]c1-c1ccccc1	i	-2	-0.34	6	51*
COc1ccc(CN2CC(C(=O)N3CCOCC3)CC2=O)cc1 (centres undefined)	/	/	-0.43	2	-2
Cc1nc(-c2cccc(NC(=O)c3cccs3)c2)cs1	i	-1	-0.57	4	5
COc1ccccc1NC(=S)NC(=O)c1ccc(-c2ccc(Cl)cc2)o1	i	-4	-0.32	2	-1
OCCC1CN(Cc2cnc(-c3ccccc3)s2)CCN1C1CCCCC1 (centres undefined)	i	-2	-0.21	3	81*
COc1ccc(C2C=C(c3ccc(C)cc3)Nc3ncnn32)cc1 (centres undefined)	/	-4	3.3	5	2
COc1ccc(C)cc1NC(=O)CCC(=O)Nc1ccc2nc(N3CCN(C)CC3)cc(C)c2c1	/	/	-0.71	8	91*
NC(=O)CCC(=O)N1CCCC(C(=O)c2ccc3c4c(cccc24)CC3)C1 (centres undefined)	i	0	-0.74	2	-6
Cn1nnnc1Sc1ncnc2scc(-c3ccc(F)cc3)c12	/	-3	-2	12	91*
NC(=O)COC(=O)c1ccccc1OCc1ccccc1	i	-1	-0.47	1	-2
CC(C)(C)NC(=O)CN(C(=O)CSc1nnc(COc2ccccc2)o1)c1cccc(F)c1	i	-4	0.25	1	12
Cc1nn(-c2cc(N3CCCC3)ccc2[N+](=O)[O-])c(=O)c2ccccc12	?	/	-0.25	2	-1
Cc1ccc(S(=O)(=O)c2c(N)n(CCCO)c3nc4ccccc4nc23)cc1	i	/	-1	2	73*
COc1cccc(/C=C/C(=C2/C(=O)N(c3ccccc3)N=C2C)c2ccccc2)c1OC	i	0	-0.53	6	95*
COc1ccc(-n2c(C)cc(C(=O)CN3C(=O)C(=O)N(Cc4ccccc4)C3=O)c2C)cc1	i	6	-0.95	13*	-12
C=C(C)C(=O)Oc1ccc(N2C(=O)CCC2=O)cc1	i	-1	-0.71	/	/
O=c1cc(CN2CCN(c3ccccc3F)CC2)c2cc(O)c(-c3ccccc3)cc2o1	i	1	-0.23	3	-2
